High-throughput results as filed in PubChem.
M4 ag: human M4 muscarinic receptor agonists, primary screen, CHO-K1 cells, Fluo-8 calcium fluorescence. activation, % at 3 µM. CHO-K1 hM4/Gqi5; vehicle 0%, full acetylcholine response 100%. actives 0.14% (n = 360,000). Muscarinic acetylcholine receptor M4 (Homo sapiens), P08173;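 active means activation above the run mean over all test wells plus 3 SD, cut at about 32% in these data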;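 further: peak over basal fluorescence ratio per well then scaled between controls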
CHRM4 PAM: human M4 muscarinic receptor positive allosteric modulators, primary screen, CHO-K1 cells, Fluo-8 calcium fluorescence. Muscarinic acetylcholine receptor M4 (Homo sapiens), P08173. activation, % at 3 µM. actives 0.4% (n = 360,000). CHO-K1 hM4/Gqi5, ACh EC20; 0% = ACh EC20, 100% = maximal ACh;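 active means activation above its plate's cutoff, the mean activation of sample wells plus 3 SD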
CHRM5 antagonist: human M5 muscarinic receptor antagonists, primary screen, CHO cells, Fluo-8 calcium fluorescence; CHO-hM5 cells, ACh EC80; inhibition, % at 3 µM; actives 0.59% (n = 360,000);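 active means inhibition above a per-plate cutoff, the mean of that plate's test compounds plus 3 SD, cut at about 27% in these data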
Target sequence (P08912 whole entry, looked up): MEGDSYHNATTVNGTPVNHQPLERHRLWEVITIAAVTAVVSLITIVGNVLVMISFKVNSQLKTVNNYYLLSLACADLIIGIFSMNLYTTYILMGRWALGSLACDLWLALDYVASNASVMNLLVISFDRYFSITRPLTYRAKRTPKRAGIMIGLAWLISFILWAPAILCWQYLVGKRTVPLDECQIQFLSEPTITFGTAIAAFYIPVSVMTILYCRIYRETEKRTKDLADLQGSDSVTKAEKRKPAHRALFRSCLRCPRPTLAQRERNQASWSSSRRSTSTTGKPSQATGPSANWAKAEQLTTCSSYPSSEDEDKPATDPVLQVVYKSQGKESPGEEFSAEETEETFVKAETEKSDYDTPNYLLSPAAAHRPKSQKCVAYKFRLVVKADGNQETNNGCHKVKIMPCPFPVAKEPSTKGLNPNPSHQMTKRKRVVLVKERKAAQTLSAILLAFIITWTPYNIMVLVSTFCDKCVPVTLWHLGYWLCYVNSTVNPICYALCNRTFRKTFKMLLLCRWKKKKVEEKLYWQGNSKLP
M5 ag: human M5 muscarinic receptor agonists, primary screen, CHO-K1 cells, Fluo-8 calcium fluorescence; Muscarinic acetylcholine receptor M5 (Homo sapiens), P08912; actives 0.19% (n = 360,000); CHO-K1 hM5 cells; 0% DMSO wells, 100% maximal acetylcholine response; activation, % at 3 µM;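 active means activation above the run's mean over test compounds plus 3 SD, cut at about 23% in these data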;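 further: signal is peak over basal fluorescence ratio across the kinetic read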
CHRM4 antagonist: human M4 muscarinic receptor antagonists, primary screen, CHO cells, Fluo-8 calcium fluorescence. CHO-hM4 cells, ACh EC80. inhibition, % at 3 µM. actives 0.73% (n = 360,000). AID 624125, 2012;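 active means inhibition above its plate's cutoff, the mean inhibition of sample wells plus 3 SD, cut at about 27% in these data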
M5 PAM: human M5 muscarinic receptor positive allosteric modulators, primary screen, CHO-K1 cells, Fluo-8 calcium fluorescence; Muscarinic acetylcholine receptor M5 (Homo sapiens), P08912; CHO-K1 hM5, ACh EC20 PAM; 0% = ACh EC20, 100% = ACh EC100; activation, % at 3 µM; actives 0.3% (n = 360,000);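 active means activation above the run cutoff, the mean activation of all test compounds plus 3 SD, cut at about 18% in these data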
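System: CHO-K1 hM5 cells. Reagent: acetylcholine, EC20 level. Compound dosing: single dose, 3 µM nominal final test concentration. Timing: Post-acetylcholine fluorescence recording 140 s. Detection: Fluo-8 calcium fluorescence. Read-out: % activation, ACh-normalized. Benchmarks: ACh EC20 and EC100 wells. Repeats: singlicate, one well per test compound.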
Large screens that a line does not name were inactive. The list is not random: actives were taken first. Their share in the collection is about 1.9%.

COC(=O)CC1=Nc2ccccc2NC(=O)C1	none
CCCCCCCCCCCCN1[C@@H](CC(=O)OC)c2cc(F)cc(F)c2S1(=O)=O	CHRM4 PAM 26
COc1cccc(C(=O)NC(=S)Nc2ccc(N(C)C)cc2)c1	none
O=[N+]([O-])c1cc(S(=O)(=O)NCCCN2CCOCC2)ccc1Cl	none
COc1ccc(C(C(=O)NC2CCCC2)N(C(=O)c2snc(C(N)=O)c2N)c2cccc(O)c2)cc1 (centres undefined)	CHRM5 antagonist 27
COCCNc1nnc(SCC(=O)NNC(=O)c2ccccc2)s1	CHRM4 PAM 19
COc1ccc(NC(=S)NC(NC(=O)c2cccc(Cl)c2)C(Cl)(Cl)Cl)c([N+](=O)[O-])c1 (centres undefined)	CHRM5 antagonist 39.3
Cn1c(=O)oc2cc(S(=O)(=O)CCC(=O)N3CCN(c4ccccc4F)CC3)ccc21	M5 PAM 37
CC(S(=O)(=O)c1ccccc1)S(=O)(=O)c1ccccc1	none
Cc1c(C(=O)NCCCn2ccnc2)oc2ccccc12	M5 PAM 18
CC1(C)CC(=O)C2=C(C1)NC(=O)CC2c1cc2c(cc1Br)OCO2 (centres undefined)	CHRM4 PAM 24.0
Cc1ccc(NC(=O)CCNC(=O)c2ccco2)cc1F	none
Cc1ccccc1-c1cnc(C(O)c2cccc(C)c2C)[nH]1 (centres undefined)	none
CCN(c1ccc(C)cc1C)S(=O)(=O)c1nnc(NC(=O)c2ccco2)s1	none
O=[N+]([O-])c1ccc(N2CCOCC2)cc1O	none
CCN1/C(=C\c2ccc3cc(C)ccc3[n+]2CC)Sc2cc(C)c(C)cc21	CHRM5 antagonist 42
Cc1noc(C)c1S(=O)(=O)Nc1ccc(C(=O)N2CCN(c3cccc(Cl)c3)CC2)cc1	M4 ag 35, CHRM5 antagonist 27
OC1(c2cccc(C(F)(F)F)c2)CCN(c2ncnc3c2[nH]c2ccc(F)cc23)CC1	CHRM5 antagonist 31
O=C(COc1ccc2ccccc2c1Br)Nc1ccncc1	CHRM5 antagonist 29
CC1CN(c2ccc(Oc3ccccc3)cc2)c2nc3c(c(=O)[nH]c(=O)n3C)n2C1 (centres undefined)	CHRM4 PAM 16.7
O=C(NCc1ccccc1)C1=C[C@H](c2coc3ccccc3c2=O)C[C@H](OCCCCO)O1	none
CCN(CC)c1ccc2cc(-c3nc4ccccc4[nH]3)c(=O)oc2c1	M4 ag 552, CHRM5 antagonist 36, M5 ag 119
CCOc1ccc(CCNC(=O)Cn2cccc2C(=O)c2ccccc2)cc1OCC	none
COc1ccc(C(=O)NCCN2CCOCC2)cc1[N+](=O)[O-]	none
O=C(NC1CCSc2ccccc21)c1cccc(OC(F)F)c1 (centres undefined)	none
O=C(NCc1ccccc1)C1=C[C@@H](c2coc3ccccc3c2=O)C[C@@H](OCCCCO)O1	CHRM5 antagonist 28
CN(c1ccccc1)S(=O)(=O)c1cccc(NC(=O)c2ccc(Cl)c([N+](=O)[O-])c2)c1	CHRM5 antagonist 34, CHRM4 antagonist 33
O=C1CCCC2=C1C(c1cccc(O)c1)C1=C(N2)c2ccccc2C1=O (centres undefined)	M5 PAM 18
COC(=O)c1cc(NC(=O)/C=C/c2ccc3c(c2)OCO3)cc(C(=O)OC)c1	CHRM4 antagonist 36
CCN(c1ccccc1)S(=O)(=O)c1cc(C(=O)O)ccc1C	CHRM4 PAM 17
Cc1cnc(NC(=O)NCC2CCCC(CNC(=O)Nc3ncc(C)s3)C2)s1 (centres undefined)	CHRM4 PAM 48, M5 PAM 27
Cc1cc(C)c(S(=O)(=O)N2CCCC(C(=O)NCc3ccccn3)C2)c(C)c1 (centres undefined)	none
Cn1nc(C(C)(C)C)cc1C(=O)NCc1cc(F)cc2c1OCOC2	CHRM5 antagonist 29
c1cncc(CNc2ncnc3sccc23)c1	none
CC1CCN(CCCCOc2ccc(Cl)cc2)CC1	none
Cc1ccc(C(=O)c2ccc([N+](=O)[O-])cc2)cc1	none
O=[N+]([O-])c1cnc(Sc2ccncn2)c([N+](=O)[O-])c1	none
CCC1(c2ccc(F)cc2)NC(=O)N(CC(=O)N2CCc3ccccc32)C1=O (centres undefined)	M5 ag 37.9
Cc1ccc(C)c(S(=O)(=O)N2CCC(c3nc4c(nnn4Cc4ccc(F)cc4)c(=O)[nH]3)CC2)c1	CHRM4 antagonist 49
CC(NC(=O)Cn1ccsc1=N)C12CC3CC(CC(C3)C1)C2 (centres undefined)	none
COCCn1cnc2c1c(=O)[nH]c(=O)n2Cc1ccccc1	none
COc1ccccc1N1C(=NC(=O)CCc2ccccc2)SC2CS(=O)(=O)CC21 (centres undefined)	none
CCCC(CCC)C(=O)OC1C[C@H]2CC[C@@H](C1)[N+]2(C)C (some centres undefined)	CHRM5 antagonist 98, CHRM4 antagonist 99
CCO[C@@H]1OC(C(=O)NCc2ccccc2)=C[C@H](c2csc3ccccc23)[C@H]1CCCO	M4 ag 42, CHRM4 antagonist 27
O=C(NC1CC1)C1CC(=O)N(c2ccccc2)C1 (centres undefined)	CHRM5 antagonist 30
CCNc1nc(NCC)nc(N(C#N)C(C)C)n1	none
CCN1/C(=C\C(=S)Nc2ccccc2)Sc2ccccc21	none
O=C(Nc1ccc(S(=O)(=O)N2CCc3ccccc3C2)cc1)C1CCCO1 (centres undefined)	none
CC(C)(C)c1ccc(S(=O)(=O)N2C=CC(C(F)(F)F)=NCC2)cc1	none
O=C1CC2(CCN1)CCN(Cc1ccccc1)CC2	none
Fc1ccc2[nH]c3c(N4CCN(c5ccccc5)CC4)ncnc3c2c1	CHRM5 antagonist 50, CHRM4 antagonist 38
c1ccc2c(c1)CCCc1cc(NCCN3CCOCC3)nnc1-2	CHRM4 antagonist 34
CC(C)(C)NC(=O)C(c1cccc2ccccc12)n1c(=O)c(-c2cc3ccccc3[nH]2)nc2ccccc21 (centres undefined)	none
